Key:
[1] = molecular target: Mitogen-activated protein kinase 9 (Homo sapiens) (UniProt P45984); test: Inhibition of JNK2 (unknown origin) at 1 uM relative to control
Summary of the method: (§1)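 Single-point screen of each compound against a panel of 59 protein kinases, at 1 or 10 μM. The panel data are also summarised as a rescaled geometric mean selectivity score.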

[2] = molecular target: Serine/threonine-protein kinase Chk2 (Homo sapiens) (UniProt O96017); test: Inhibition of CHK2 (unknown origin) at 1 uM relative to control; summary of the method: as §1
Serine/threonine-protein kinase Chk2 (Homo sapiens), sequence (O96017 whole entry): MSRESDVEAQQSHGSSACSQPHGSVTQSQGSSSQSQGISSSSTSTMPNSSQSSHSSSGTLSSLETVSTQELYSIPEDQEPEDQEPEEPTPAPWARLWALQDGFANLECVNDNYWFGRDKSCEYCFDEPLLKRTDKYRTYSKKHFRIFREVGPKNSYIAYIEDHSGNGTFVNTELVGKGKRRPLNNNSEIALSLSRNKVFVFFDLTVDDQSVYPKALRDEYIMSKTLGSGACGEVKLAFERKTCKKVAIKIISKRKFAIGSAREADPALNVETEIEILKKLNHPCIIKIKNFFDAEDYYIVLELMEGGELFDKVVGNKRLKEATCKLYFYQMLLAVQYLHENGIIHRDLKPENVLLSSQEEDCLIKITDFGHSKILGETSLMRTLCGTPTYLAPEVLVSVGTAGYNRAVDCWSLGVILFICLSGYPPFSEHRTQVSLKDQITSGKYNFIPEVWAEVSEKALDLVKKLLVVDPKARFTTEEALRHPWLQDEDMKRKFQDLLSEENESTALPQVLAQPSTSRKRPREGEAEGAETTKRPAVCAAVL

[3] = molecular target: Phosphorylase kinase (Homo sapiens) (UniProt P15735+P46020+P46019+Q93100+Q16816); test: Inhibition of PHK (unknown origin) at 1 uM relative to control; format: protein-complex assay
Summary of the method: (§2)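 Single-concentration screen of each compound against a 59-protein-kinase panel, run at 10 µM or 1 µM. Activity relative to control is shown as a heat map across the panel.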

[4] = molecular target: Proto-oncogene tyrosine-protein kinase Src (Homo sapiens) (UniProt P12931); test: Inhibition of Src (unknown origin) at 1 uM relative to control
Proto-oncogene tyrosine-protein kinase Src (Homo sapiens), sequence (P12931 2-536 limits assumed): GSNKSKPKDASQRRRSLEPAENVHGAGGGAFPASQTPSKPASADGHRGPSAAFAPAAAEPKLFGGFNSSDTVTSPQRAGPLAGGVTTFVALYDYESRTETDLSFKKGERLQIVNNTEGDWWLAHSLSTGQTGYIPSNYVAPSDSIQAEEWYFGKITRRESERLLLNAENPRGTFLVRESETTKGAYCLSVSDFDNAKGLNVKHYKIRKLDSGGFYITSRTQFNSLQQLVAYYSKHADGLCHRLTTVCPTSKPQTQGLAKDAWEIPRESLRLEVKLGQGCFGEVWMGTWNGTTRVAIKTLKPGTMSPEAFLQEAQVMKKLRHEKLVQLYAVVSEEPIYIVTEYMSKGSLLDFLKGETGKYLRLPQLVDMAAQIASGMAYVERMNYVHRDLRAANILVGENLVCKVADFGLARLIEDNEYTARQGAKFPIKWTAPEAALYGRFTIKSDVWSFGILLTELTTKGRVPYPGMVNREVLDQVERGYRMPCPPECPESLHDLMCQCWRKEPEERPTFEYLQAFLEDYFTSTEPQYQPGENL
Summary of the method: (§3)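 Single-concentration screen across a panel of 59 protein kinases, with each compound tested at one fixed concentration. The read-out is residual kinase activity relative to control. Panel results are also condensed into a rescaled geometric mean (RGM) selectivity score.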

Homo sapiens [5] = species: Homo sapiens; test: Inhibition of PKA (unknown origin) at 1 uM relative to control; summary of the method: as §2
[6] = molecular target: T1, Serine/threonine-protein kinase Chk1 (Homo sapiens) (UniProt O14757); test: Inhibition of CHK1 (unknown origin) at 1 uM relative to control; summary of the method: as §1
T1 sequence (whole entry): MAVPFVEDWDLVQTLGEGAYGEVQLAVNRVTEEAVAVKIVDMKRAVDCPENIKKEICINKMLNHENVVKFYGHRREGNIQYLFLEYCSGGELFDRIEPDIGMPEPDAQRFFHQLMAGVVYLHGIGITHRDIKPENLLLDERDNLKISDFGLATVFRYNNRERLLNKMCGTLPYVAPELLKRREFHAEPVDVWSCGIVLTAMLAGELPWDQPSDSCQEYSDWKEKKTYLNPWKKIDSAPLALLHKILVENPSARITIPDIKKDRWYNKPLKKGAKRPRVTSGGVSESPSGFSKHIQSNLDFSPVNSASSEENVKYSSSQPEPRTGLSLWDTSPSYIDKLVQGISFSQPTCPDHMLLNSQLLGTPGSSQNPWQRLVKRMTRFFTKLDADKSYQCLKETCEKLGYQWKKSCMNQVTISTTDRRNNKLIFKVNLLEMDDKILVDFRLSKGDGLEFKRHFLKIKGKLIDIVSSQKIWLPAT

[7] = molecular target: 3-phosphoinositide-dependent protein kinase 1 (Homo sapiens) (UniProt O15530); test: Inhibition of PDK1 (unknown origin) at 1 uM relative to control
3-phosphoinositide-dependent protein kinase 1 (Homo sapiens), sequence (O15530 whole entry, looked up): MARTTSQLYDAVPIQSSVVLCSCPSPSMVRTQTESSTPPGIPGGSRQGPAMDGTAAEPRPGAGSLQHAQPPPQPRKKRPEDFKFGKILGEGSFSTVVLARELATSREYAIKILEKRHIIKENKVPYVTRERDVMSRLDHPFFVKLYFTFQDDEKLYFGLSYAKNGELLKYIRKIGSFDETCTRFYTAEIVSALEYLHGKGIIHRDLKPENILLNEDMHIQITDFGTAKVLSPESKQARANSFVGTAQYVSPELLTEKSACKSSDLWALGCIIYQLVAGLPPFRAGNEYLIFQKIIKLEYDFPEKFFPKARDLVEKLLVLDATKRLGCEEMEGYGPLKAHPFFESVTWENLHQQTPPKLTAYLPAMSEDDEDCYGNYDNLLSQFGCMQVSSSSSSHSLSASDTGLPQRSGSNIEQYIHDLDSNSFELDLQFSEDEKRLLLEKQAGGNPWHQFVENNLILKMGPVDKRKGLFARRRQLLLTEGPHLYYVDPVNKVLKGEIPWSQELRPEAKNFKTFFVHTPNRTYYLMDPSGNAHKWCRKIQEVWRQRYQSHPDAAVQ

[8] = molecular target: T2, Serine/threonine-protein kinase Nek2 (Homo sapiens) (UniProt P51955); test: Inhibition of NEK2a (unknown origin) at 1 uM relative to control; summary of the method: as §2
T2 sequence (whole entry): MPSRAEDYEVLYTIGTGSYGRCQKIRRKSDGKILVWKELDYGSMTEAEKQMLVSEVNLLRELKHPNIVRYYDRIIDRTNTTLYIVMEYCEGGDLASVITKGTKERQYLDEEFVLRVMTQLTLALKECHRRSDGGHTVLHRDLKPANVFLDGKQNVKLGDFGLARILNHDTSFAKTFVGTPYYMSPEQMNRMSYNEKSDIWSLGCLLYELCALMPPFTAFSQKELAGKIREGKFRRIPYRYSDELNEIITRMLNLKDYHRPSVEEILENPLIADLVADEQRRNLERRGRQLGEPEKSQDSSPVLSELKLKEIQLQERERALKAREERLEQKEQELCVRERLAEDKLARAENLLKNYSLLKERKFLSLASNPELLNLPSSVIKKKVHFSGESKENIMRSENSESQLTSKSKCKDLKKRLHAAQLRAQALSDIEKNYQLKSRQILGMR

[9] = molecular target: AMP-activated protein kinase, AMPK (Homo sapiens) (UniProt P54646+O43741+P54619+Q9UGJ0+Q9Y478+Q13131+Q9UGI9); test: Inhibition of AMPK (unknown origin) at 1 uM relative to control; format: protein-complex assay; summary of the method: as §1
[10] = molecular target: Serine/threonine-protein kinase pim-1 (Homo sapiens) (UniProt P11309); test: Inhibition of PIM1 (unknown origin) at 1 uM relative to control; summary of the method: as §2
Homo sapiens [11] = species: Homo sapiens; test: Inhibition of VEGFR (unknown origin) at 1 uM relative to control; summary of the method: as §3
[12] = molecular target: Mitogen-activated protein kinase 8 (Homo sapiens) (UniProt P45983); test: Inhibition of JNK1 (unknown origin) at 1 uM relative to control; summary of the method: as §1
Mitogen-activated protein kinase 8 (Homo sapiens), sequence (P45983 whole entry): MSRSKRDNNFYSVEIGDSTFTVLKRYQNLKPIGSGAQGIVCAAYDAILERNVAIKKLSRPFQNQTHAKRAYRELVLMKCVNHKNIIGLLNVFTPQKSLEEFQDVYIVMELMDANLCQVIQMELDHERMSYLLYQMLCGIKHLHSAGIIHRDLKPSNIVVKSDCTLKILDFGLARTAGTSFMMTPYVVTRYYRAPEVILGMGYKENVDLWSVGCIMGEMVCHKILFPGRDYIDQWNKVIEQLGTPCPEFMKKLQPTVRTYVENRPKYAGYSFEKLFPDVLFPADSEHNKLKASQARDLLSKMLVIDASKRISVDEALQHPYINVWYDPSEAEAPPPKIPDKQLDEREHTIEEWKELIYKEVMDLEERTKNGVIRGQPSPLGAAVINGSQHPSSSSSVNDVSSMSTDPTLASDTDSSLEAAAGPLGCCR

[13] = molecular target: Protein kinase C alpha type (Homo sapiens) (UniProt P17252); test: Inhibition of PKCa (unknown origin) at 1 uM relative to control; summary of the method: as §2
[14] = molecular target: Mitogen-activated protein kinase 3 (Homo sapiens) (UniProt P27361); test: Inhibition of ERK1 (unknown origin) at 1 uM relative to control; summary of the method: as §1
[15] = molecular target: MAP kinase-interacting serine/threonine-protein kinase 1 (Homo sapiens) (UniProt Q9BUB5); test: Inhibition of MNK1 (unknown origin) at 1 uM relative to control; summary of the method: as §2
MAP kinase-interacting serine/threonine-protein kinase 1 (Homo sapiens), sequence (Q9BUB5 whole entry, looked up): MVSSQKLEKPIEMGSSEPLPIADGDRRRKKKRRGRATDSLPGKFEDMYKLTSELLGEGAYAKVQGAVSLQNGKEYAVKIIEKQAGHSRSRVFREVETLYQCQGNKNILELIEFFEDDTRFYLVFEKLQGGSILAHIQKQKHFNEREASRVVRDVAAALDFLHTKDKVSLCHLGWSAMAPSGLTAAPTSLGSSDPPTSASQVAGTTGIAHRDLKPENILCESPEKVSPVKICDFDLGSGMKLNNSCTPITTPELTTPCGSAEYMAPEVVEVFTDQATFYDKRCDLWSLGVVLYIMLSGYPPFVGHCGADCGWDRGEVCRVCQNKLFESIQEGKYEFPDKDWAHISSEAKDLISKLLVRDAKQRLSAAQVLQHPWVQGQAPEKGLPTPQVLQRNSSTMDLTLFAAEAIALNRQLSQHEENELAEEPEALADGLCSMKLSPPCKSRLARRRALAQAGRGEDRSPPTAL

[16] = molecular target: Fibroblast growth factor receptor 1 (Homo sapiens) (UniProt P11362); test: Inhibition of FGFR1 (unknown origin) at 1 uM relative to control; summary of the method: as §1
Fibroblast growth factor receptor 1 (Homo sapiens), sequence (P11362 22-822 limits assumed): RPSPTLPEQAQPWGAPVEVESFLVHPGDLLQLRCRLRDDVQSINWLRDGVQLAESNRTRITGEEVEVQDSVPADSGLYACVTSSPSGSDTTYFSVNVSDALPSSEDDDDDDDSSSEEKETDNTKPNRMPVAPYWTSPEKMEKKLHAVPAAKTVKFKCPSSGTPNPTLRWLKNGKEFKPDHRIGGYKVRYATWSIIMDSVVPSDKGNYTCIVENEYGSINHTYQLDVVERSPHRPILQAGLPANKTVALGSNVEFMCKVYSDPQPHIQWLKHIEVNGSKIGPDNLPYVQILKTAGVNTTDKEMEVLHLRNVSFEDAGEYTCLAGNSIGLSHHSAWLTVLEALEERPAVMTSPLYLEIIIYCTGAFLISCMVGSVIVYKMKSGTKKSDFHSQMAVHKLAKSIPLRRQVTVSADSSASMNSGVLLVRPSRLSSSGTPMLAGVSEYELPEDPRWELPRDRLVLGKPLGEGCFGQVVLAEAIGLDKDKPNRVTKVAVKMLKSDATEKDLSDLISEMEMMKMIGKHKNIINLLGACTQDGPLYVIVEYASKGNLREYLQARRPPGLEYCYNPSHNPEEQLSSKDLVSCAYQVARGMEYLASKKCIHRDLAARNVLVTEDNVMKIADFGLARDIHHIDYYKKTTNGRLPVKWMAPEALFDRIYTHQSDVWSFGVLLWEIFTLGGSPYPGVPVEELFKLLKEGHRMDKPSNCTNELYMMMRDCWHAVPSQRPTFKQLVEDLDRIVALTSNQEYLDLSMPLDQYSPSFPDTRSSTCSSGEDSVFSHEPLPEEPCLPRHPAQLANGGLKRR

[17] = molecular target: T3, MAP kinase-activated protein kinase 5 (Homo sapiens) (UniProt Q8IW41); test: Inhibition of PRAK (unknown origin) at 1 uM relative to control; summary of the method: as §2
T3 sequence (whole entry): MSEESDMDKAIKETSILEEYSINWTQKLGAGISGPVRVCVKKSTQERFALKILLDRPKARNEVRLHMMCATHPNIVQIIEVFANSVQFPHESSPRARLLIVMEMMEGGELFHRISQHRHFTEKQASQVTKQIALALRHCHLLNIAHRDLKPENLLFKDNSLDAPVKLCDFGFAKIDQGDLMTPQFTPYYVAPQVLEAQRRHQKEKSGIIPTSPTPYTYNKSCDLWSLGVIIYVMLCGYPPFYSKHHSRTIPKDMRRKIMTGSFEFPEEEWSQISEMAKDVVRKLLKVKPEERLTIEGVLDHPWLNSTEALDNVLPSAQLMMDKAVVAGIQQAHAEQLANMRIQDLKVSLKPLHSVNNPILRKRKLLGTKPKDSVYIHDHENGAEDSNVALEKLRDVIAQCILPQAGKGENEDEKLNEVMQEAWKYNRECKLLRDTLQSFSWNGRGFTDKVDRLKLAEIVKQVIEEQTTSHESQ

[18] = molecular target: Insulin-like growth factor 1 receptor (Homo sapiens) (UniProt P08069); test: Inhibition of IGF1R (unknown origin) at 1 uM relative to control; summary of the method: as §1
[19] = molecular target: CDK2/Cyclin A2 (Homo sapiens) (UniProt P24941+P20248); test: Inhibition of CDK2/cyclinA (unknown origin) at 1 uM relative to control; format: protein-complex assay; summary of the method: as §1
[20] = molecular target: Mitogen-activated protein kinase 14 (Homo sapiens) (UniProt Q16539); test: Inhibition of p38a MAPK (unknown origin) at 1 uM relative to control; summary of the method: as §3
Mitogen-activated protein kinase 14 (Homo sapiens), sequence (Q16539 whole entry): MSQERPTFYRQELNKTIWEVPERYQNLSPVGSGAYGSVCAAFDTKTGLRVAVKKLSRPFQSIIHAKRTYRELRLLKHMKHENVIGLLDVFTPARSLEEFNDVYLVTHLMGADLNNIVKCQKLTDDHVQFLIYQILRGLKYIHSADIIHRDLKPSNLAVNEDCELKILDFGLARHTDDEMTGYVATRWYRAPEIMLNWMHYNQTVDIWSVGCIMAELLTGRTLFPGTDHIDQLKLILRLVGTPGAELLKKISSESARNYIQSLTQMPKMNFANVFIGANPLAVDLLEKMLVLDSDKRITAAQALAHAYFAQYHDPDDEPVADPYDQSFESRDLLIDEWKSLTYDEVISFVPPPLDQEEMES

Mitogen-activated protein kinase 9 (Homo sapiens), sequence (P45984 whole entry, looked up): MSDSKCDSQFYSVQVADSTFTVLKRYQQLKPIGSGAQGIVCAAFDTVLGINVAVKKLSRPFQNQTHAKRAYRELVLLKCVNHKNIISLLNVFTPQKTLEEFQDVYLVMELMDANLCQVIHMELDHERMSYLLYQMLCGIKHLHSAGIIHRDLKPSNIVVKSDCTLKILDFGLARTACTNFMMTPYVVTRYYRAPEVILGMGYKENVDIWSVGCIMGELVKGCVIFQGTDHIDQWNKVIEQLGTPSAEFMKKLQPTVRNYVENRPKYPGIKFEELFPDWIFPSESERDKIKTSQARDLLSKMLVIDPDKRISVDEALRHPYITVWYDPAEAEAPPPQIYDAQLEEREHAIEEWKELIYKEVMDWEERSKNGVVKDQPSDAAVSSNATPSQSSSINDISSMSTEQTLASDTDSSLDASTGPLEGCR

Row | Structure (SMILES) | inhibition [1] [%] | inhibition [2] [%] | inhibition [3] [%] | inhibition [4] [%] | inhibition (Homo sapiens [5]) [%] | inhibition [6] [%] | inhibition [7] [%] | inhibition [8] [%] | inhibition [9] [%] | inhibition [10] [%] | inhibition (Homo sapiens [11]) [%] | inhibition [12] [%] | inhibition [13] [%] | inhibition [14] [%] | inhibition [15] [%] | inhibition [16] [%] | inhibition [17] [%] | inhibition [18] [%] | inhibition [19] [%] | inhibition [20] [%]
1 | CC(C)n1cc(-c2n[nH]c3ccnc(OC4CCOCC4)c23)cn1 | 29 | 29 | 41 | 0 | 11 | 5 | 5 | 8 | 19 | 77 | 59 | 27 | 0 | 28 | 0 | 56 | 19 | 40 | 66 | 0
2 | c1cc(-c2n[nH]c3ccnc(OC4CCOCC4)c23)cc(N2CCOCC2)n1 | 43 | 0 | 15 | 0 | 26 | 0 | 0 | 0 | 0 | 34 | 2 | 47 | 0 | 37 | 2 | 4 | 4 | 11 | 23 | 0
